PLAP act: activates human placental alkaline phosphatase; P05187; purified PLAP enzyme, luminescent substrate read-out; hits give high values; activation fold at 20 µM; 1.2% of 96,000 active; in the data active means activation fold above about 2
Ecoli tolC: growth inhibitors of E. coli BW25113 tolC mutant; OD615; AID 573; 2.2% of 65,000 active; growth inhibition, % at 10 µM (by protocol);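 active means growth inhibition at or above a cutoff equal to the mean over every tested compound plus 3 SD, cut at about 60% in these data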;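 further: growth measured after 20 h incubation at 37 °C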
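Doses: one dose of 10 µM final / Material: E. coli BW25113 ΔtolC::kan, tolC deletion mutant strain / Buffer or medium: LB with kanamycin 50 µg/mL / Evaluation: percent growth inhibition / Detection: optical density read at 615 nm / Incubation: 37 °C, 20 h exposure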
PostGolgi ctrl: growth of the yeast control strain, post-Golgi counter-screen | efflux-deficient yeast background strain, growth absorbance A615, 16 h | inhibition, % at 10 µM | 5% of 98,000 active
Ecoli WT expand: blocks growth of wild type E. coli BW25113; 0.15% of 98,000 active; AID 710; growth inhibition, % at 100 µM; OD600 absorbance;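 active means growth inhibition above about 50% at one test dose, limit read from the data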;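 further: growth measured after 20 h incubation at 37 °C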
HePTP inhibitor: human HePTP phosphatase inhibition; P35236; recombinant HePTP phosphatase activity, OD absorbance; inhibition, % at 20 µM; 0.64% of 110,000 active; AID 521; in the data active means inhibition above about 50%;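 further: plate controls were vehicle for no effect and reference inhibitor for full effect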
Target sequence (P35236 whole entry, looked up): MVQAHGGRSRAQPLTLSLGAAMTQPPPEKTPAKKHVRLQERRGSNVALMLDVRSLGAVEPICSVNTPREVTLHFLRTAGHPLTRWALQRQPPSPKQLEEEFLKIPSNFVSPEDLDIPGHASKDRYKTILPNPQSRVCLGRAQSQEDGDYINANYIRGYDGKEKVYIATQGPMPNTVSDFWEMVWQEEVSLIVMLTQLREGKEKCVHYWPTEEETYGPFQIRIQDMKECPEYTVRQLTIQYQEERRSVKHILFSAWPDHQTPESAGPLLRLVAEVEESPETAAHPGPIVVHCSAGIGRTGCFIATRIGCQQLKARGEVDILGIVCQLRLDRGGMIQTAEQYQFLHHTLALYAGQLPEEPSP
PostGolgi yeast: growth inhibition of a yeast mutant, post-Golgi transport screen. post-Golgi transport phenotypic cell assay. 0.9% of 98,000 active. inhibition, % at 10 µM;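 further: yeast cells grown in 1536-well plates; yeast grown about 18 h at 30C before absorbance read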
The depositor's hits bear a star; . = not tested or not shown. A selection: hits, their analogues and other compounds. The true share with any hit is near 5.4%. Unless noted, no stated cut-off is given here; in the data, active means inhibition above about 30%; inactive means the rest.

SMILES	PLAP act	Ecoli tolC	PostGolgi ctrl	Ecoli WT expand	HePTP inhibitor	PostGolgi yeast
CCOC(=O)c1ccc(NC(=O)COc2ccc(OC)cc2)cc1	.	.	.	.	7	.
CCOC(=O)c1ccccc1NC(=O)c1cc(-c2ccccc2C)nc2ccccc12	.	.	.	.	-20	.
Fc1ccc(-n2c(Cc3ccccc3)nnc2SCc2nc(-c3cccs3)no2)cc1	1.1	70*	33*	-20	7	-1
Nc1nc(Nc2ccccc2)nc2ccccc12	0.8	35	3	48	5	-10
COC(=O)c1cccc(NC(=O)COc2ccc(Cl)cc2)c1	.	.	.	.	-1	.
Cc1cc(NC(=O)CCS(=O)(=O)c2nc(-c3ccccc3)cc(C(F)(F)F)n2)no1	1.2	7	.	.	11	.
CCCc1cc(=O)[nH]c(SCC(=O)NC(=O)c2ccccc2)n1	0.9	.	32*	-6	-11	10
Cc1ccc(C(=O)c2cc3ccccc3o2)cc1	0.9	.	3	5	.	0
Cc1onc(-c2ccccc2)c1C(=O)OCC(=O)c1ccccc1	0.7	71*	12	1	-4	2
Cc1cccc(NC(=O)c2ccccc2C(=O)O)c1	0.9	-1	1	1	11	-2
O=C(CN1CCC(Cc2ccccc2)CC1)NC(=O)NCc1ccco1	1.3	7	22	8	3	5
COc1ccccc1C(=O)N(Cc1nc(-c2ccc(Cl)cc2)no1)C(C)C	1.5	20	32*	-1	4	2
CC(=O)c1cccc(N(CC(=O)NCC2CCCO2)C(=O)CCC(=O)Nc2cc(C)on2)c1 (stereo unspecified)	1.3	-27	41*	-4	3	-9
O=C(Cc1ccccc1)Nc1cc(C(=O)c2ccccc2)ccc1N1CCOCC1	1.3	.	11	-22	.	2
COc1cccc(C(=O)Nc2nc3ccc(C)cc3s2)c1	.	.	.	.	4	.
O=C(CCC1CCCCC1)N1CCN(Cc2ccc3c(c2)OCO3)CC1	1.3	27	38*	14	-10	73*
CCCCN1C2=C(C(=O)CCC2)C(c2ccc(Cl)c(Cl)c2)C2=C1c1ccccc1C2=O (stereo unspecified)	1.1	.	18	-18	.	-5
CC1(C)OC(=O)C(=CNc2ncccn2)C(=O)O1	1.1	-24	-3	-4	3	9
COC(=O)c1ccccc1NC(=O)C1CCCN(S(=O)(=O)c2ccccc2)C1 (stereo unspecified)	0.8	32	41*	-10	7	-7
Cn1c(CNc2ccccc2O)nc2ccccc21	2.4*	-5	7	10	3	-3
CC(=O)C1=C(O)C(=O)N(c2ccccn2)C1c1cccc([N+](=O)[O-])c1 (stereo unspecified)	.	.	.	.	2	.
COc1ccc(CN(C(=O)Cc2cccs2)C(C(=O)NC2CCCC2)c2ccncc2)cc1 (stereo unspecified)	1.5	.	2	3	.	38*
c1ccc(CCCN2CCN(Cc3cccnc3)CC2)cc1	.	.	.	.	2	.
COCCNC(=O)CN(C(=O)CCC(=O)Nc1ccccn1)c1ccc(F)cc1	1.1	0	4	0	-1	8
CCn1c(Cc2ccc(OC)cc2)nnc1SCC(=O)Nc1cccc(C(=O)OC)c1	.	6	10	1	1	-7
SMILES	PLAP act	Ecoli tolC	PostGolgi ctrl	Ecoli WT expand	HePTP inhibitor	PostGolgi yeast
CCOC(=O)C1CCN(Cc2ccc(Cl)c(Cl)c2)CC1	2*	.	7	3	.	7
O=C(Nc1nnc(-c2ccc3c(c2)OCCO3)o1)c1ccc(Cc2ccccc2)cc1	1.1	100*	11	-1	1	-4
Cc1ccc(Sc2ccc(/C=N/O)cc2[N+](=O)[O-])cc1	0.9	.	31*	-8	.	-3
COc1cc(C(=O)NN2C(=O)/C(=C/c3ccc(Cl)cc3Cl)SC2=S)ccc1O	.	.	.	.	3	.
Cc1[nH]c(-c2ccc3c(c2)OCO3)nc1C(=O)O	0.9	.	31*	-14	.	-2
CC(C)CCNC(=O)C(c1ccco1)N(Cc1ccc(F)cc1)C(=O)c1snc(C(N)=O)c1N (stereo unspecified)	1.3	27	-7	-4	11	-11
CCC(Oc1cc(Cl)ccc1Cl)C(=O)NN1C(=O)C2C3CCC(C3=C(C)C)C2C1=O (stereo unspecified)	0.9	.	18	-6	.	-1
COC(=O)C1=C(C)N=c2s/c(=C3\C(=O)Nc4ccccc43)c(=O)n2C1c1ccccc1 (stereo unspecified)	.	16	39*	-23	-3	-1
O=C(Nc1nc(-c2ccccc2)cs1)c1cc2ccccc2o1	.	.	.	.	4	.
CC(C)(C)C1CCc2c(sc(NC(=O)C3CCCO3)c2C(N)=O)C1 (stereo unspecified)	1.4	.	60*	8	-8	4
COc1cc2c(cc1NC(=O)CN1C(=O)NC3(CCc4ccccc43)C1=O)oc1ccccc12 (stereo unspecified)	1.5	36	38*	-9	-6	8
C=CCN1C(=O)/C(=C/c2ccc(C)cc2)C(=O)NC1=S	.	.	.	.	9	.
O=C(CC(O)(c1ccccc1)C(F)(F)C(F)F)c1cccs1 (stereo unspecified)	1.2	13	8	10	-2	-2
O=C(c1ccccc1)N1CCN(C(=O)c2cc3ccccc3o2)CC1	0.9	.	31*	1	.	3
CCOc1cc(C(=O)Nc2sc3c(c2C(=O)OC)CCCCC3)cc(OCC)c1OCC	.	.	.	.	5	.
CN(C(=O)Cn1nnc(-c2cccc(C(F)(F)F)c2)n1)C1CCCCC1	1.1	.	24	-2	.	14
COc1ccc(S(=O)(=O)NCc2ccco2)c2ccccc12	0.8	21	34*	-11	4	4
O/N=C/c1cc(Cl)ccc1OCc1cccc2ccccc12	0.5	.	61*	-7	.	24
C/C(CC1CC2=C(CC1(C)C)C(C)(C)CCC2)=N\NC(N)=S (stereo unspecified)	0.9	.	80*	-1	.	104*
CCOC(=O)N1CCN(c2ccc(S(=O)(=O)N(Cc3ccccc3)Cc3ccccc3)cn2)CC1	1.3	19	-4	4	.	34*
C=CCOc1c(Br)cc(CNc2ccc(NC(=O)C(C)C)c(OC)c2)cc1OC	1.2	.	1	7	.	-1
O=C(NC1CCCC1)c1cc(-c2ccc(Cl)cc2)nc2ccccc12	.	.	.	.	-6	.
O=C(/C=C/c1ccc([N+](=O)[O-])cc1)Nc1ccc(S(=O)(=O)N2CCOCC2)cc1	.	.	.	.	8	.
O=C(CSc1nc2ccccc2o1)Nc1ccccc1N1CCCCCC1	1	73*	21	-5	12	3
Cc1ccc(CNC(=O)CSc2nc(N3CCCCC3)nc(N3CCCCC3)n2)cc1	1.6	31	46*	-15	13	-6
CC(=O)c1cccc(NC(=O)CN(c2ccc(C)cc2)S(=O)(=O)c2cccc3nonc23)c1	1.2	16	34*	-5	7	-4
CCc1ccc(C(=O)CN(C#N)c2nc(C)cc(C)n2)cc1	2.7*	.	7	-7	.	-6
CCN(CC)CCN1C(=O)C(O)=C(C(=O)/C=C/c2ccccc2)C1c1ccccc1OC (stereo unspecified)	.	.	.	.	-3	.
CCOC(=O)N1CCN(Cc2nc3c(c(=O)n(C)c(=O)n3C)n2Cc2cccc3ccccc23)CC1	1.6	10	.	.	.	.
COc1cc2c(cc1OC)C(C(=O)Nc1ccccn1)C(c1cccnc1)N(C)C2=O (stereo unspecified)	1	-2	4	-1	10	0

High-throughput results (PubChem BioAssay)
